Experimental data collected from several papers.
Protocols differ between the studies behind these lines. pEC50, pIC50: −log10 of the molar value.

SMILES | tested on | test | conditions | quantity | value
CC(=NNC(=O)c1cccnc1)c1ccc(Nc2nnc(-c3ccc(Cl)cc3)c3ccccc23)cc1 | MCF7 | cell growth or viability, MTT | 0.625 µM | cell death | 50.6%
Cc1cccc(/C=N/N=C/c2cccc(C)c2)c1 |  | DPPH scavenging |  | pIC50 | 3.15
C=C(C)[C@@H]1CC[C@@H](C)C[C@H]1OCc1ccccc1 | MCF7 | cell growth or viability, MTT | 30 µM, 72 h | inhibition | 31.6%
CCN(CC)c1ccc(/C=N/c2ccc(Cl)cc2)c(O)c1 |  | DPPH scavenging |  | pIC50 | 4.52
Clc1cccc(/C=N/N=C/c2cccc(Cl)c2)c1 |  | DPPH scavenging |  | pIC50 | 2.63
CC(=NNC(=S)Nc1ccccc1)c1ccc(Nc2nnc(-c3ccc(Cl)cc3)c3ccccc23)cc1 | MCF7 | cell growth or viability, MTT | 1.25 µM, 24 h | viability | 27.5%
Brc1ccc(/C=N/N=C/c2ccc(Br)cc2)cc1 |  | DPPH scavenging |  | pIC50 | < 2.52
O=C(Nc1ccc(Oc2nnc(-c3ccc(Cl)cc3)c3ccccc23)cc1)c1cccc([N+](=O)[O-])c1 | MCF7 | cell growth or viability, MTT | 10 µM | cell death | 92%
CCN(CC)c1ccc(/C=N/c2ccc(Br)cc2)c(O)c1 |  | DPPH scavenging |  | pIC50 | 4.36
CCOC(=O)c1nn(-c2cccc(Cl)c2)/c(=N/N=C(\C)c2ccc(NC(=O)c3ccccc3)cc2)s1 | MCF7 | cell growth or viability, MTT | 78 nM | viability | 87.7%
Brc1ccccc1/C=N/N=C/c1ccccc1Br |  | DPPH scavenging |  | pIC50 | < 2.52
CC(=NNC(=O)c1ccccc1)c1ccc(Nc2nnc(-c3ccc(Cl)cc3)c3ccccc23)cc1 | MCF7 | cell growth or viability, MTT | 5 µM, 24 h | viability | 5.18%
CCOC(=O)c1nn(-c2cccc(Cl)c2)/c(=N/N=C(\C)c2ccc(NC(=O)c3ccc(Cl)cc3)cc2)s1 | MCF7 | cell growth or viability, MTT | 10 µM | viability | 3.71%
Clc1ccc(/C=N/N=C/c2ccc(Cl)cc2Cl)c(Cl)c1 |  | DPPH scavenging |  | pIC50 | < 2.52
CC(=O)c1nn(-c2ccccc2Cl)/c(=N/N=C(\C)c2ccc(NC(=O)c3ccccc3)cc2)s1 | MCF7 | cell growth or viability, MTT | 5 µM | viability | 6.17%
O=C(Nc1ccccc1)Nc1ccc(Oc2nnc(-c3ccc(Cl)cc3)c3ccccc23)cc1 | MCF7 | cell growth or viability, MTT | 10 µM, 24 h | viability | 5.36%
FC(F)(F)c1ccc(/C=N/N=C/c2ccc(C(F)(F)F)cc2)cc1 |  | DPPH scavenging |  | pIC50 | < 2.52
C=CC(=O)NC1CCN(c2ncc3ncnc(Nc4ccc(Oc5ccc6c(c5)ncn6C)c(C)c4)c3n2)CC1 | NCI-H2126 | cell growth or viability |  | pEC50 | 5.96
